# Experimental data gathered from unrelated publications.
# Sample: plasma
Compound,test system,conditions,Tmax
CN1CC[C@@H](c2c(O)cc(O)c3c(=O)cc(-c4ccc(C(F)(F)F)cc4Cl)oc23)[C@@H]1CO,human,"oral, 200 mg, patients",5.2 h
COc1ccc([C@@H](O)c2cc(-c3ncnc4cc(N5CCOCC5)ccc34)c(F)cc2Cl)nn1,human,"oral, 250 mg, single dose, patients",1.03 h
Cl.[2H]C([2H])([2H])CC(=O)c1cnc(NC(=O)C2CC2)cc1Nc1cccc(-c2ncn(C([2H])([2H])[2H])n2)c1OC,human,"oral, 10 mg, multiple doses, once daily, fasted",1.6 h
C[C@H](O)C(=O)C1=Nc2c(nc(N)[nH]c2=O)NC1,human,"oral, 20 mg/kg, single dose, healthy volunteers",4 h
Cc1ccc(C(=O)Nc2ccc(CN3CCN(C)CC3)c(C(F)(F)F)c2)cc1C#Cc1cnc2[nH]ncc2c1,human,"oral, 20 mg, healthy volunteers",8 h
CNC(=O)n1ccc2cc(Oc3ccnc(NC(=O)c4ccc(C5CCN(CCO)CC5)cc4)c3)c(OCCOC)cc21,human,"oral, 35 mg, single dose, healthy volunteers",2 h
Cn1cc(Nc2nc(N)nc(-c3cccc(-n4ccc5cc(C6CC6)cc(F)c5c4=O)c3CO)n2)cn1,human,"oral, 900 mg, single dose, fasted, suspension",4 h
CC(C)n1c(Nc2cccnc2)nc2cnc(Nc3ccc(N4CCN(C)CC4)cc3)nc21,male human,"oral, 100 mg, single dose, healthy volunteers",1.5 h
NS(=O)(=O)OC[C@@H]1C[C@@H](n2ccc3c(N[C@H]4CCc5ccccc54)ncnc32)C[C@@H]1O,human,"intravenous, 20 mg/m², patients",1.03 h
